The source made the active and inactive calls. The calls are words filed in the database; no cut-off is given here.
Experiments:
[1] = Inhibition of Yersinia PTP
In short: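 Recombinant Yop51* enzyme; p-nitrophenyl phosphate at 0.5–4.0 mM in 0.05 M BISTRIS pH 6.5 with 100 mM NaCl, 0.05% Brij-35, 0.6 vol% DMSO, 0.4 mM EDTA and 1 mM DTT. Substrate and inhibitor were preincubated 5 min at 30 °C, then enzyme was added. Initial rates were read as p-nitrophenol A410 (ε 18,300 M⁻¹ cm⁻¹). Ki came from Lineweaver–Burk analysis at several inhibitor levels, reported as mean and standard deviation.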

[2] = Selectivity for human recombinant PTPbeta over Yersinia PTP
[3] = molecular target: Receptor-type tyrosine-protein phosphatase beta (Homo sapiens, UniProt P23467); assay: Inhibition of human recombinant PTPbeta
In short: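 Human recombinant PTPβ; 1 mM p-nitrophenyl phosphate preincubated 5 min at 30 °C with varying inhibitor concentrations in 0.05 M BISTRIS pH 7.0 with 100 mM NaCl, 0.05% Brij-35, 0.8 vol% DMSO and 1 mM diethylenetriamine pentaacetic acid. Enzyme was added to start the reaction and A410 was followed over time. IC50 is the concentration halving activity after 5 min. For competitive inhibition, Ki was taken as ½ IC50 at substrate equal to Km.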

Homo sapiens = organism: Homo sapiens; assay: Inhibition of human PP1 at 50 uM

Sequence of Receptor-type tyrosine-protein phosphatase beta (P23467 whole entry): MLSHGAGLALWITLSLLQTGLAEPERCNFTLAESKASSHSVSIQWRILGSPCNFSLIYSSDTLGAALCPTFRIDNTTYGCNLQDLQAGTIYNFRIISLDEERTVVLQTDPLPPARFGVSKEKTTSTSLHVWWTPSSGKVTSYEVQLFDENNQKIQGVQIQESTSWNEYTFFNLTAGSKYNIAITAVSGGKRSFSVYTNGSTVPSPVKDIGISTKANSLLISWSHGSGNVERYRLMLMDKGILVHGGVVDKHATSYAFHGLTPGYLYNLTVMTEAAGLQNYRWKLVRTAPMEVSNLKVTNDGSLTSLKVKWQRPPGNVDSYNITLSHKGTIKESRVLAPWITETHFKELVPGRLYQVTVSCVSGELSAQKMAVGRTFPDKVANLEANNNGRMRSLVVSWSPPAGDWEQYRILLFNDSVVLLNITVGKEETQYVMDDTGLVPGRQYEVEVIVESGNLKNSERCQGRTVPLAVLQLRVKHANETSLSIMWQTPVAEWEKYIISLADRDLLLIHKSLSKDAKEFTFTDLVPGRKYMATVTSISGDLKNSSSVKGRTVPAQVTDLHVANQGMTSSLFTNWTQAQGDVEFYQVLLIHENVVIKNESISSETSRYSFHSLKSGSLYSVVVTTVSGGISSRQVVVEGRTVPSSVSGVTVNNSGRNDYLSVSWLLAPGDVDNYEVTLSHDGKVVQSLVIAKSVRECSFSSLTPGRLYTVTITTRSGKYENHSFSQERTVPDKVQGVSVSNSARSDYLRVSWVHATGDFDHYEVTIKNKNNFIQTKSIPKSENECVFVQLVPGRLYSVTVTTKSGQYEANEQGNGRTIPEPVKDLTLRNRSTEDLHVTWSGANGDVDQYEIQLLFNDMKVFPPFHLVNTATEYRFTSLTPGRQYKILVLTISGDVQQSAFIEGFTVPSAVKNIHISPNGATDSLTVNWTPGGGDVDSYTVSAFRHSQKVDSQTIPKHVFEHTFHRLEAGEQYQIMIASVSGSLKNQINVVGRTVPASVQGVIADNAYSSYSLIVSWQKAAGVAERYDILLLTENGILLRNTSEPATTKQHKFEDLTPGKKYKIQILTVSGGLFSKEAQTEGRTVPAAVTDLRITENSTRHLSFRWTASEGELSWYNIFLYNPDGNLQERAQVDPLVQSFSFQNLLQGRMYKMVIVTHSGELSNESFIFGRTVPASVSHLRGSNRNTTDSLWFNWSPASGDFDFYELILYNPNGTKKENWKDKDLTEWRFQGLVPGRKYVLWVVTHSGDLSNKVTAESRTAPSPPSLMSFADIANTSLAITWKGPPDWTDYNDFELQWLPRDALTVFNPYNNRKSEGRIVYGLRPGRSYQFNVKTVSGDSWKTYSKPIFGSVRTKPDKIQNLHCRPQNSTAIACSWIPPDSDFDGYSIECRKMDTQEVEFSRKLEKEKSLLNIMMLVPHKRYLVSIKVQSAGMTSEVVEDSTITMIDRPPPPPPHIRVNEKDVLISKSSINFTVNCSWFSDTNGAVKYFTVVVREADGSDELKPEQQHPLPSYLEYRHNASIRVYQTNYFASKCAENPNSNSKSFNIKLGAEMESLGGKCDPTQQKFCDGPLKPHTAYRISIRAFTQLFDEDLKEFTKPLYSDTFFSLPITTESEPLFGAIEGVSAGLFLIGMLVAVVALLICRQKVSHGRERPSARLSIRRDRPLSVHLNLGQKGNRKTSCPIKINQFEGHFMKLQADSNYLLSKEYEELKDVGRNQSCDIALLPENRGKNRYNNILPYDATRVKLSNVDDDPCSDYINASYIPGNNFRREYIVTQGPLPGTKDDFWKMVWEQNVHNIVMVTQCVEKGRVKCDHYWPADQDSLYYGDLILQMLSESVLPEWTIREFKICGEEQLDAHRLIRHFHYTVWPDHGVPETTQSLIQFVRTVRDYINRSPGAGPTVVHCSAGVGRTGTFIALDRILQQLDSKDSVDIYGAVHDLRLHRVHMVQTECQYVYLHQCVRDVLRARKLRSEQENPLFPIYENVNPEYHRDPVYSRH

Row | SMILES | Ki [1] | fold change (FC) [2] | IC50 [3] | Activity (Homo sapiens)
1 | CCCOc1c2cccc1Cc1cc(C(P(=O)(O)O)P(=O)(O)O)cc(c1O)Cc1cccc(c1OCCC)Cc1cccc(c1O)C2 | 7.1 µM | – | – | –
2 | O=P(O)(O)Cc1cc2c(O)c(c1)Sc1cc(CP(=O)(O)O)cc(c1O)Sc1cc(CP(=O)(O)O)cc(c1O)Sc1cc(CP(=O)(O)O)cc(c1O)S2 | 0.22 µM | 3 | 0.13 µM | inactive
3 | O=P(O)(O)C(c1cc2c(O)c(c1)Cc1cc(C(P(=O)(O)O)P(=O)(O)O)cc(c1O)Cc1cc(C(P(=O)(O)O)P(=O)(O)O)cc(c1O)Cc1cc(C(P(=O)(O)O)P(=O)(O)O)cc(c1O)C2)P(=O)(O)O | 40 µM | – | – | –
4 | O=P(O)(O)C(c1ccc(O)cc1)P(=O)(O)O | 570 µM | – | – | –
5 | O=P(O)(O)Cc1cc2c(O)c(c1)Cc1cc(CP(=O)(O)O)cc(c1O)Cc1cc(CP(=O)(O)O)cc(c1O)Cc1cc(CP(=O)(O)O)cc(c1O)C2 | 0.92 µM | – | 3.8 µM | inactive
6 | CCCOc1c2cccc1Cc1cc(C(P(=O)(O)O)P(=O)(O)O)cc(c1O)Cc1cccc(c1OCCC)Cc1cc(C(P(=O)(O)O)P(=O)(O)O)cc(c1O)C2 | 1.4 µM | – | 32 µM | inactive

Reference: ChEMBL document CHEMBL1153248, “Inhibition of Yersinia protein tyrosine phosphatase by phosphonate derivatives of calixarenes” (Bioorg Med Chem Lett, 2010)
